The nature of series [1]: Inhibition of chymotrypsin at 25 uM assessed as Kinact/Ki ratio incubated for 15 mins by spectrofluorometry.
In series [2] the target is Pancreatic elastase (Sus scrofa) (UniProt P08419+P00772). Briefly: Inhibition of porcine pancreatic elastase at 25 uM assessed as Kinact/Ki ratio incubated for 15 mins by spectrofluorometry. It is filed as protein assay.
Series [3] has as its target T1, Neutrophil elastase (Homo sapiens) (UniProt P08246).
T1 sequence (whole entry): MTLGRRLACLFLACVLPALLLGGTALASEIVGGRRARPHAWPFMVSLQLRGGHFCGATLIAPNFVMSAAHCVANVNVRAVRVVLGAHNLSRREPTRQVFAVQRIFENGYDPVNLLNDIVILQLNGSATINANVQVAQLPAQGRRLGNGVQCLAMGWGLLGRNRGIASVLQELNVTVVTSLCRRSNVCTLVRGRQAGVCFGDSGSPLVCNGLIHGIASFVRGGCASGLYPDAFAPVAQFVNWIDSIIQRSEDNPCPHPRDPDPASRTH
Briefly: Inhibition of human leukocyte elastase at 25 uM assessed as Kinact/Ki ratio incubated for 15 mins by spectrofluorometry.

A short description of series [4]: Inhibition of trypsin at 25 uM assessed as Kinact/Ki ratio incubated for 15 mins by spectrofluorometry.
For series [5], the species on record is Homo sapiens. Briefly: Selectivity ratio of Kinact/Ki ratio for human leukocyte elastase to Kinact/Ki ratio for chymotrypsin.
The nature of series [6]: Selectivity ratio of Kinact/Ki ratio for porcine pancreatic elastase to Kinact/Ki ratio for human leukocyte elastase.
Series [7] has as its target T1, Neutrophil elastase (Homo sapiens). Briefly: Irreversible inhibition of human leukocyte elastase assessed as recovery of enzyme activity using MeOSuc-AAPV-AFC substrate at 200 uM treated for 15 mins followed by dialysis measured up to 50 days by fluorescence assay. Also on record: scale not given: the % may be the effect or the level left.
Series [8] is filed under the species Homo sapiens. The experiment in a line: Selectivity ratio of Kinact/Ki ratio for chymotrypsin to Kinact/Ki ratio for human leukocyte elastase.
A short description of series [9]: Solubility in pH 7.4 PBS buffer at […] incubated at 37 degC by HPLC. It is filed as physicochemical.
The nature of series [10]: Half life in 80% human plasma at […] incubated at 37 degC by HPLC. In kind it is ADME, cell-free. An outline of the steps: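 DMSO stock (50 mM) added to freshly isolated pooled healthy-donor human plasma diluted to 80% with PBS pH 7.4, final 3 mg/mL or 0.1 mg/mL; incubated 37 °C; compound remaining monitored by HPLC over time to give half-life.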
The nature of series [11]: Half life in pH 7.4 PBS buffer at […] incubated at 37 degC by HPLC. In kind it is physicochemical.
A short description of series [12]: Solubility in 80% human plasma at […] incubated at 37 degC by HPLC. It is filed as ADME, cell-free.
A short description of series [13]: Chemical stability in pH 7.4 PBS buffer assessed as compound remaining at […] measured after 6 days at 37 degC by HPLC. In kind it is physicochemical. The following applies: read-out: Stability.
Series [14] is described as follows: Drug degradation in pH 7.4 PBS buffer assessed as compound hydrolysis at […] measured after 48 hrs at 37 degC by HPLC. The following applies: read-out: Drug degradation. It is filed as physicochemical.

This note sets out measurements from ChEMBL document CHEMBL2163241, “Human neutrophil elastase phosphonic inhibitors with improved potency of action” (J Med Chem, 2012).

As to `COC(=O)c1cccc(OP(=O)(Oc2cccc(C(=O)OC)c2)C(CC(C)C)NC(=O)[C@@H]2CCCN2C(=O)[C@@H](NC(=O)OC(C)(C)C)C(C)C)c1` (stereo not given in full), the Ratio is 166000 M⁻¹ s⁻¹ in [1]; 76900 M⁻¹ s⁻¹ in series [2]; 122000 M⁻¹ s⁻¹ in series [3]; 2800 M⁻¹ s⁻¹ in series [4]; above 1.3 in the series listed under Homo sapiens [5].
Regarding `CSc1ccc(OP(=O)(Oc2ccc(SC)cc2)[C@@H](NC(=O)[C@@H]2CCCN2C(=O)[C@@H](NC(=O)COc2ccc(OCC(=O)O)cc2)C(C)C)C(C)C)cc1`, the Ratio in series [1] is 6450 M⁻¹ s⁻¹; in [2], 39200 M⁻¹ s⁻¹; in series [6], 60; in series [3] it was 2.35e+06 M⁻¹ s⁻¹; in [4] it was below 50 M⁻¹ s⁻¹; in the series filed under Homo sapiens [8], 365. The Activity in [7] came to 15%.
As to `CSc1ccc(OP(=O)(Oc2ccc(SC)cc2)[C@@H](NC(=O)[C@@H]2CCCN2C(=O)[C@@H](NC(=O)Cn2ccc(=O)n(CC(=O)O)c2=O)C(C)C)C(C)C)cc1`, the Ratio in [1] is 40200 M⁻¹ s⁻¹; in series [2], 309000 M⁻¹ s⁻¹; in series [6] it was 3.5; in series [3], 1.08e+06 M⁻¹ s⁻¹; in series [4], 235 M⁻¹ s⁻¹; in the series filed under Homo sapiens [8] it was 27.
Turning to `CSc1ccc(OP(=O)(Oc2ccc(SC)cc2)C(NC(=O)[C@@H]2CCCN2C(=O)[C@@H](NC(=O)Cn2ccc(=O)n(CC(=O)O)c2=O)C(C)C)C(C)C)cc1` (mixture of isomers), the Ratio in [1] stood at 28300 M⁻¹ s⁻¹; in [2] it was 140000 M⁻¹ s⁻¹; in [3], 460000 M⁻¹ s⁻¹; in series [4], 130 M⁻¹ s⁻¹. The solubility in series [9] and in series [12] was 6.22 mM each time. For the same compound, the figures for the half-life in series [10] and in [11] were 4.55 h and 100 h, respectively.
Take `CSc1ccc(OP(=O)(Oc2ccc(SC)cc2)C(NC(=O)[C@@H]2CCCN2C(=O)[C@@H](NC(=O)Cn2cc(C)c(=O)n(CC(=O)O)c2=O)C(C)C)C(C)C)cc1` (mixture of isomers): the Ratio was 22900 M⁻¹ s⁻¹ in [1]; 118000 M⁻¹ s⁻¹ in [2]; 8.2 in series [6]; 965000 M⁻¹ s⁻¹ in series [3]; 140 M⁻¹ s⁻¹ in [4]; 42 in the series listed under Homo sapiens [8]. The solubility in [9] and in series [12] was 6.11 mM in each case. For the same compound, the half-life was 3.95 h in [10] and 100 h in series [11].
`CSc1ccc(OP(=O)(Oc2ccc(SC)cc2)C(NC(=O)[C@@H]2CCCN2C(=O)[C@@H](NC(=O)OC(C)(C)C)C(C)C)C(C)C)cc1` (mixture of isomers): the Ratio was 900 M⁻¹ s⁻¹ in series [1]; 14000 M⁻¹ s⁻¹ in [2]; 15 in series [6]; 217000 M⁻¹ s⁻¹ in series [3]; below 50 M⁻¹ s⁻¹ in [4]. For the same compound, the solubility in [9] and in series [12] was 0.36 mM throughout. Besides, the half-life was 6.2 h in series [10] and 28 h in series [11].
With `CSc1ccc(OP(=O)(Oc2ccc(SC)cc2)C(NC(=O)[C@@H]2CCCN2C(=O)[C@@H](NC(=O)COc2ccc(OCC(=O)O)cc2)C(C)C)C(C)C)cc1` (mixture of isomers), the Ratio in [1] was 4000 M⁻¹ s⁻¹; in series [2], 19100 M⁻¹ s⁻¹; in series [6], 50.8; in [3], 970000 M⁻¹ s⁻¹; in [4] it was below 50 M⁻¹ s⁻¹; in the series listed under Homo sapiens [8] it was 245. For the same compound, the solubility in [9] and in [12] was 6.23 mM each time. Moreover, the half-life in [10] was 8 h; in series [11], 150 h. Besides, the remaining at 144 h in series [13] is above 50%. Moreover, the degraded at 48 h in [14] was 16%.
Take `COc1ccc(C(=O)N[C@H](C(=O)N2CCC[C@H]2C(=O)NC(C(C)C)P(=O)(Oc2ccc(SC)cc2)Oc2ccc(SC)cc2)C(C)C)cc1` (mixture of isomers): the Ratio is below 50 M⁻¹ s⁻¹ in series [1], 4700 M⁻¹ s⁻¹ in series [2], 304000 M⁻¹ s⁻¹ in series [3] and below 50 M⁻¹ s⁻¹ in series [4]. Moreover, the solubility in series [9] and in [12] was 0.17 mM throughout. In addition, the values for the half-life in series [10] and in [11] were 3.8 h and 26 h, respectively.
For `CC(C)C(NC(=O)[C@@H]1CCCN1C(=O)[C@@H](NC(=O)OC(C)(C)C)C(C)C)P(=O)(Oc1ccccc1)Oc1ccccc1` (mixture of isomers), the Ratio in series [1] is below 50 M⁻¹ s⁻¹; in series [2], 22800 M⁻¹ s⁻¹; in [6], 2; in series [3], 46100 M⁻¹ s⁻¹; in series [4], below 50 M⁻¹ s⁻¹.

The term solubility denotes the concentration that dissolves in the medium under given conditions. A word on the half-life: it is the time needed for the level to fall by half in the phase considered.
